From ChEMBL document CHEMBL4038284, “Synthesis of novel quinoline-based 4,5-dihydro-1H-pyrazoles as potential anticancer, antifungal, antibacterial and antiprotozoal agents” (Eur J Med Chem, 2017)
In brackets after ≈: the same amount, converted by molar mass.

Assays:
[1] = test system: Klebsiella pneumoniae; assay: Antibacterial activity against ESBL positive Klebsiella pneumoniae ATCC 700603 after 24 hrs by resazurin dye based microdilution assay; assay type: functional; details: Klebsiella pneumoniae, 700603, 24 h
Outline: (§1)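 MIC taken as the lowest concentration giving visible inhibition and/or by resazurin (1 mg/mL). Gentamicin was the control. Run in duplicate, repeated at least three times.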

[2] = test system: Klebsiella pneumoniae; assay: Antibacterial activity against carbapenemase positive Klebsiella pneumoniae BAA 1705 after 24 hrs by resazurin dye based microdilution assay; assay type: functional; details: BAA 1705, 24 h; outline: as §1
[3] = test system: Leishmania panamensis; assay: Antileshmanial activity against EpiR/GFP fused Leishmania panamensis MHOM/CO/87/UA140 intracellular amastigotes infected in human […] cells after 72 hrs by flow cytometric method; assay type: functional, cell-based; details: MHOM/CO/87/UA140, 72 h
Outline: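 PMA-treated U-937 cells (3 × 10^5 cells/mL) infected with stationary-phase GFP L. panamensis promastigotes (15:1), 3 h at 34 °C, then washed. After 24 h, compounds added at 50, 12.5, 3.125 and 0.78 µg/mL for 72 h at 37 °C. EC50 by Probit; triplicate, two experiments.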

[4] = test system: Candida albicans; assay: Antifungal activity against Candida albicans ATCC 10231 incubated for 48 hrs under dark condition by broth microdilution method; assay type: functional; details: ATCC 10231, 48 h
Outline: (§2)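 CLSI M27-A3 broth microdilution in RPMI-1640, DMSO ≤1%, compounds at 250-0.98 µg/mL final. Inoculum 1-5 × 10^3 CFU/mL. Incubated 48 h at 30 °C in a moist dark chamber, read at OD405. MIC80 and MIC50 taken from % inhibition dose-response curves (mean ± SEM, triplicate). Amphotericin B was the positive control.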

[5] = test system: Cryptococcus neoformans; assay: Antifungal activity against Cryptococcus neoformans ATCC 32264 incubated for 48 hrs under dark condition by broth microdilution method; assay type: functional; details: ATCC 32264, 48 h; outline: as §2
[6] = test system: Candida albicans; assay: Growth inhibition of Candida albicans ATCC 10231 at 250 ug/ml incubated for 48 hrs under dark condition by broth microdilution method relative to control; assay type: functional; details: ATCC 10231, 48 h, read-out: GI
Outline: (§3)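 CLSI M27-A3 broth microdilution in RPMI-1640, DMSO ≤1%. Inoculum 1-5 × 10^3 CFU/mL. Incubated 48 h at 30 °C, dark. % inhibition = 100 − (OD405 test − sterility control)/(OD405 growth control − sterility control), with growth and sterility control wells. Triplicate.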

[7] = test system: Candida albicans; assay: Growth inhibition of Candida albicans ATCC 10231 at 125 ug/ml incubated for 48 hrs under dark condition by broth microdilution method relative to control; assay type: functional; details: ATCC 10231, 48 h, read-out: GI; outline: as §3
[8] = test system: Candida albicans; assay: Growth inhibition of Candida albicans ATCC 10231 at 62.5 ug/ml incubated for 48 hrs under dark condition by broth microdilution method relative to control; assay type: functional; details: ATCC 10231, 48 h, read-out: GI; outline: as §3
[9] = test system: Candida albicans; assay: Growth inhibition of Candida albicans ATCC 10231 at 31.25 ug/ml incubated for 48 hrs under dark condition by broth microdilution method relative to control; assay type: functional; details: ATCC 10231, 48 h, read-out: GI; outline: as §3
[10] = test system: Candida albicans; assay: Growth inhibition of Candida albicans ATCC 10231 at 15.62 ug/ml incubated for 48 hrs under dark condition by broth microdilution method relative to control; assay type: functional; details: ATCC 10231, 48 h, read-out: GI; outline: as §3
[11] = test system: Candida albicans; assay: Growth inhibition of Candida albicans ATCC 10231 at 7.8 ug/ml incubated for 48 hrs under dark condition by broth microdilution method relative to control; assay type: functional; details: ATCC 10231, 48 h, read-out: GI; outline: as §3
[12] = test system: Candida albicans; assay: Growth inhibition of Candida albicans ATCC 10231 at 3.4 ug/ml incubated for 48 hrs under dark condition by broth microdilution method relative to control; assay type: functional; details: ATCC 10231, 48 h, read-out: GI
[13] = test system: Cryptococcus neoformans; assay: Growth inhibition of Cryptococcus neoformans ATCC 32264 at 250 ug/ml incubated for 48 hrs under dark condition by broth microdilution method relative to control; assay type: functional; details: ATCC 32264, 48 h, read-out: GI; outline: as §3
[14] = test system: Cryptococcus neoformans; assay: Growth inhibition of Cryptococcus neoformans ATCC 32264 at 125 ug/ml incubated for 48 hrs under dark condition by broth microdilution method relative to control; assay type: functional; details: ATCC 32264, 48 h, read-out: GI; outline: as §3
[15] = test system: Cryptococcus neoformans; assay: Growth inhibition of Cryptococcus neoformans ATCC 32264 at 62.5 ug/ml incubated for 48 hrs under dark condition by broth microdilution method relative to control; assay type: functional; details: ATCC 32264, 48 h, read-out: GI; outline: as §3
[16] = test system: Cryptococcus neoformans; assay: Growth inhibition of Cryptococcus neoformans ATCC 32264 at 31.25 ug/ml incubated for 48 hrs under dark condition by broth microdilution method relative to control; assay type: functional; details: ATCC 32264, 48 h, read-out: GI; outline: as §3
[17] = test system: Cryptococcus neoformans; assay: Growth inhibition of Cryptococcus neoformans ATCC 32264 at 15.62 ug/ml incubated for 48 hrs under dark condition by broth microdilution method relative to control; assay type: functional; details: ATCC 32264, 48 h, read-out: GI; outline: as §3
[18] = test system: Cryptococcus neoformans; assay: Growth inhibition of Cryptococcus neoformans ATCC 32264 at 7.8 ug/ml incubated for 48 hrs under dark condition by broth microdilution method relative to control; assay type: functional; details: ATCC 32264, 48 h, read-out: GI; outline: as §3
[19] = test system: Cryptococcus neoformans; assay: Growth inhibition of Cryptococcus neoformans ATCC 32264 at 3.4 ug/ml incubated for 48 hrs under dark condition by broth microdilution method relative to control; assay type: functional; details: ATCC 32264, 48 h, read-out: GI
[20] = test system: Staphylococcus aureus; assay: Antibacterial activity against methicillin-sensitive Staphylococcus aureus ATCC 25923 after 24 hrs by resazurin dye based microdilution assay; assay type: functional; details: ATCC 25923, 24 h; outline: as §1
[21] = test system: Staphylococcus aureus; assay: Antibacterial activity against methicillin-resistant Staphylococcus aureus ATCC 43300 after 24 hrs by resazurin dye based microdilution assay; assay type: functional; details: ATCC 43300, 24 h
Outline: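 Broth microdilution in Mueller Hinton broth, inoculum 5 × 10^5 – 8 × 10^5. Compound stocks diluted in MHB with 5% DMSO and 0.1% Tween 80. Incubation 24 h at 35-37 °C. MIC is the lowest concentration with visible growth inhibition and/or by resazurin (1 mg/mL) read-out. Gentamicin as control. Run in duplicate, replicated at least three times.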

[22] = test system: Staphylococcus aureus; assay: Antibacterial activity against vancomycin-intermediate Staphylococcus aureus after 24 hrs by resazurin dye based microdilution assay; assay type: functional; outline: as §1
[23] = test system: Escherichia coli; assay: Antibacterial activity against Escherichia coli ATCC 25922 after 24 hrs by resazurin dye based microdilution assay; assay type: functional; details: ATCC 25922, 24 h; outline: as §1
[24] = test system: Pseudomonas aeruginosa; assay: Antibacterial activity against Pseudomonas aeruginosa ATCC 27853 after 24 hrs by resazurin dye based microdilution assay; assay type: functional; details: ATCC 27853, 24 h; outline: as §1
[25] = test system: Neisseria gonorrhoeae; assay: Antibacterial activity against beta lactamase positive Neisseria gonorrhoeae ATCC 31426 by oxidase test; assay type: functional
Outline: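 Agar dilution MIC on GC agar with 1% isovitalex containing increasing compound concentrations. Plates inoculated with about 1×10^4 CFU (5 µL). MIC is the lowest concentration that inhibited growth, with growth confirmed by oxidase test. Run in duplicate, repeated at least three times.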

[26] = test system: Plasmodium falciparum; assay: Antiplasmodial activity against chloroquine-sensitive Plasmodium falciparum 3D7 assessed as reduction in parasitic LDH activity after 48 hrs by Malstat reagent based […] method; assay type: functional; details: 3D7, 48 h
Outline: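 Unsynchronized P. falciparum 3D7 at 0.5% parasitemia and 1% hematocrit in RPMI with 3% Albumax II. Exposed to 100, 25, 6.25 and 1.56 µg/mL for 48 h at 37 °C under 90% N2/5% CO2/5% O2. After three freeze-thaw cycles, LDH measured with Malstat and NBT/PES, 1 h in the dark, read at 650 nm. IC50 by Probit; triplicate, ≥2 experiments.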

[27] = test system: U-937; assay: Cytotoxicity against human U937 cells after 72 hrs by MTT assay; assay type: cell-based; details: u-937, 72 h
Outline: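 Exponentially growing U-937 at 1 × 10^5 cells/mL in RPMI-1640 with 10% FBS were exposed to 200, 50, 12.5 and 3.125 µg/mL for 72 h at 37 °C, 5% CO2. MTT for 3 h, stopped with isopropanol/SDS, formazan read at 570 nm, blank-corrected. LC50 by Probit from % viability against untreated cells. Triplicate, at least two independent experiments.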

[28] = test system: Trypanosoma cruzi; assay: Antitrypanosomal activity against Trypanosoma cruzi Tulahuen intracellular amastigote harboring LacZ infected in human U937 cells after 72 hrs by CPRG/Nonidet reagent based spectrophotometric method; assay type: functional, cell-based; details: U-937, 72 h
Outline: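 U-937 cells at 2.5 × 10^5 cells/mL in RPMI-1640 with 10% serum and 0.1 µg/mL PMA were infected with β-galactosidase-transfected Tulahuen epimastigotes at 5 parasites per cell. Infected cells were exposed to 50, 12.5, 3.125 and 0.78 µg/mL for 72 h. CPRG (100 uM) and 0.1% Nonidet P-40 were added for 3 h, read at 570 nm. EC50 by Probit. Triplicate, at least two experiments; benznidazole as reference.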

Structure (SMILES)	MIC [1] [µg/mL]	MIC [2] [µg/mL]	EC50 [3] [µg/mL]	MIC50 [4] [µg/mL]	MIC80 [4] [µg/mL]	MIC50 [5] [µg/mL]	MIC80 [5] [µg/mL]	inhibition of growth at 250 µg/mL [6] [%]	inhibition of growth at 125 µg/mL [7] [%]	inhibition of growth at 62.5 µg/mL [8] [%]	inhibition of growth at 31.25 µg/mL [9] [%]	inhibition of growth at 15.62 µg/mL [10] [%]	inhibition of growth at 7.8 µg/mL [11] [%]	inhibition of growth at 3.4 µg/mL [12] [%]	inhibition of growth at 250 µg/mL [13] [%]	inhibition of growth at 125 µg/mL [14] [%]	inhibition of growth at 62.5 µg/mL [15] [%]	inhibition of growth at 31.25 µg/mL [16] [%]	inhibition of growth at 15.62 µg/mL [17] [%]	inhibition of growth at 7.8 µg/mL [18] [%]	other results
O=C(/C=C/c1cccc(Nc2ccnc3cc(Cl)ccc23)c1)c1ccc(Cl)cc1	> 1000	> 1000	0.79 (≈ 1.88 µM)	62.5 (≈ 149 µM)	≥ 250	7.8 (≈ 18.6 µM)	7.8 (≈ 18.6 µM)	78.4	68.2	50.3	41.8	39.4	29	15.3	100	100	100	100	89	82	inhibition of growth at 3.4 µg/mL [19]: 49.8%; MIC [20]: > 1000 µg/mL; MIC [21]: > 1000 µg/mL; MIC [22]: > 1000 µg/mL; MIC [23]: > 1000 µg/mL; MIC [24]: > 1000 µg/mL; MIC [25]: > 1000 µg/mL; EC50 [26]: 209 µg/mL (≈ 497 µM); LC50 [27]: 0.7 µg/mL (≈ 1.67 µM); EC50 [28]: 0.72 µg/mL (≈ 1.72 µM)
COc1cc(C2=NN(C=O)C(c3cccc(Nc4ccnc5cc(Cl)ccc45)c3)C2)cc(OC)c1OC (stereo not given)	> 1000	> 1000	6.79 (≈ 13.1 µM)	≥ 250	≥ 250	≥ 250	≥ 250	43.9	26.7	23.7	19.7	19.6	5.72	5.34	0	0	0	0	0	0	inhibition of growth at 3.4 µg/mL [19]: 0%; MIC [20]: > 1000 µg/mL; MIC [21]: > 1000 µg/mL; MIC [22]: > 1000 µg/mL; MIC [23]: > 1000 µg/mL; MIC [24]: > 1000 µg/mL; MIC [25]: > 1000 µg/mL; EC50 [26]: 24.3 µg/mL (≈ 47 µM); LC50 [27]: 17.4 µg/mL (≈ 33.7 µM); EC50 [28]: 7.22 µg/mL (≈ 14 µM)
